# Reference: ChEMBL document CHEMBL4725388, “Characterization of Aminobenzylphenols as Protein Disulfide Isomerase Inhibitors in Glioblastoma Cell Lines” (J Med Chem, 2020)
# Activity calls are given as the source filed them. The calls are words filed in the database; no cut-off is given here.
# What was measured:
# [1] = biological target: T1, Protein disulfide-isomerase (Homo sapiens, UniProt P07237); test: Inhibition of recombinant human wild-type N-terminal His-tagged PDIA1 expressed in Escherichia coli strain BL21(DE3) using bovine insulin as substrate preincubated for 1 hr followed by substrate addition
# Procedure, shortened: (§1)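 IC50 from dose-response curves; PDI reductase assay for enzyme, MTT in U-87 MG cells for cytotoxicity; mean ± SD of at least three independent experiments.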
# Target sequence in this assay (P07237 whole entry): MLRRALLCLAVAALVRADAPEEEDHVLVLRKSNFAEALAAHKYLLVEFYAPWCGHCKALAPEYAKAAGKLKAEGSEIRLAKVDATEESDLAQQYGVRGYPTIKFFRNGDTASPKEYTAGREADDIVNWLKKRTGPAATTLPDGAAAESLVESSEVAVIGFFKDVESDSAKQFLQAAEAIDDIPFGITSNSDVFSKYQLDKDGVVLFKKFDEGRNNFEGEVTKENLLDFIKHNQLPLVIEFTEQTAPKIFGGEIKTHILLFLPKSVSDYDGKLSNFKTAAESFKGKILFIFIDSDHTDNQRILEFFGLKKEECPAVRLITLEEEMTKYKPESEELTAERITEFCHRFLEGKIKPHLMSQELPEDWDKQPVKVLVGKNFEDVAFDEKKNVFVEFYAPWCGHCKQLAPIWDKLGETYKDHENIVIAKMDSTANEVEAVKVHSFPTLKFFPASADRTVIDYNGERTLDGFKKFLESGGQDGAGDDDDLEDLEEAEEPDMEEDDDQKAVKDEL
# [2] = biological target: T1, Protein disulfide-isomerase; test: Binding affinity to recombinant human wild-type N-terminal His-tagged PDIA1 expressed in Escherichia coli strain BL21(DE3) assessed as adduct formation at 100 uM measured after 30 mins in presence of DTT by Q-TOF MS analysis
# Procedure, shortened: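 Recombinant PDI at 10 μM incubated 30 min with 100 μM compound and 100 μM DTT before injection; adducts detected by quadrupole time-of-flight mass spectrometry.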
# Target sequence in this assay (P07237 18-508 limits assumed): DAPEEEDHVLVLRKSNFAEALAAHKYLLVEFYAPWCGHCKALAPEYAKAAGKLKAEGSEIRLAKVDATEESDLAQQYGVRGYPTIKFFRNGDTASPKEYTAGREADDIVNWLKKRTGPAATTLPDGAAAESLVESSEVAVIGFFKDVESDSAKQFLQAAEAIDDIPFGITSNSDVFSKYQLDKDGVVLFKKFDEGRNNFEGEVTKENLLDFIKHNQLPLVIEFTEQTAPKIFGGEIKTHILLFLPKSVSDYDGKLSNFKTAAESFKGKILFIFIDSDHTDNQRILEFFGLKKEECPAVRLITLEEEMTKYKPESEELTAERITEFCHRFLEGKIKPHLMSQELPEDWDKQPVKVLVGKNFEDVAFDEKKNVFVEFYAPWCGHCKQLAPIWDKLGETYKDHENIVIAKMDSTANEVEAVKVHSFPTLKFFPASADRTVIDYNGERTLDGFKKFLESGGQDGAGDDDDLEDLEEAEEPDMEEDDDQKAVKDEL
# [3] = biological target: T1, Protein disulfide-isomerase; test: Irreversible inhibition of recombinant human wild-type N-terminal His-tagged PDIA1 expressed in Escherichia coli strain BL21(DE3) at 400 uM using bovine insulin as substrate preincubated for 30 mins followed by 100-fold dilution substrate addition further incubated for 1 hr and subsequent substrate addition; details: time 1.5 hrs
# Target sequence in this assay (P07237 18-508 limits assumed): as above
# [4] = system: U-87 MG; test: Cytotoxicity against human U-87 MG cells assessed as growth inhibition at 30 uM measured after 72 hrs by MTT assay relative to control; assay type: functional, U-87MG ATCC; details: read-out: GI
# Procedure, shortened: (§2)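 Single-concentration screen: percent inhibition of cell growth at 30 μM in U-87 MG and MIA PaCa-2 cells by MTT.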
# [5] = biological target: T1, Protein disulfide-isomerase; test: Binding affinity to recombinant human wild-type N-terminal His-tagged PDIA1 expressed in Escherichia coli strain BL21(DE3) assessed as increase in protein mass at 100 uM measured after 30 mins in presence of GSTO1 and GRP78 by Q-TOF MS analysis relative to control
# Procedure, shortened: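 100 μM compound incubated 30 min with a mix of 10 μM PDI, 10 μM GSTO1 and 10 μM GRP78 (GRP78 as non-specific binding control); protein masses read by QTOF MS before/after.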
# Target sequence in this assay (P07237 18-508 limits assumed): as above
# [6] = system: U-87 MG; test: Cytotoxicity against human U-87 MG cells assessed as growth inhibition measured after 72 hrs by MTT assay; assay type: functional, cell-based, U-87MG ATCC; procedure, shortened: as §1
# [7] = biological target: T1, Protein disulfide-isomerase; test: Displacement of PACMA57 from recombinant human wild-type N-terminal His-tagged PDIA1 expressed in Escherichia coli strain BL21(DE3) at 100 uM measured after overnight incubation by gel-based imaging analysis
# Target sequence in this assay (P07237 18-508 limits assumed): as above
# [8] = biological target: T1, Protein disulfide-isomerase; test: Binding affinity to PDIA1 in human U-87 MG cells at 10 uM measured after 24 hrs in absence of fetal bovine serum by coomassie staining GFP channel based assay; assay type: cell-based
# Target sequence in this assay (P07237 18-508 limits assumed): as above
# [9] = biological target: T2, Albumin (Bos taurus, UniProt P02769); test: Binding affinity to fetal bovine serum albumin at 20 uM measured after overnight incubation in presence of cell free DMEM medium by gel based assay; assay type: ADME; details: cattle
# [10] = Drug uptake in human A 172 cell endoplasmic reticulum at 10 uM measured after 24 hrs by PDI antibody/DAPI staining based confocal microscopic analysis; assay type: ADME, subcellular; details: a 172, 24 h
# [11] = biological target: T1, Protein disulfide-isomerase; test: Binding affinity to PDIA1 in human U-87 MG cells at 40 uM measured after 24 hrs in presence of fetal bovine serum by Western blot analysis; assay type: cell-based
# Target sequence in this assay (P07237 18-508 limits assumed): as above
# [12] = biological target: T1, Protein disulfide-isomerase; test: Binding affinity to recombinant human wild-type N-terminal His-tagged PDIA1 expressed in Escherichia coli strain BL21(DE3) at 20 uM measured after 24 hrs in presence of BSA by SDS PAGE analysis
# [13] = biological target: T2, Albumin; test: Binding affinity to fetal bovine serum albumin at 40 uM measured after 24 hrs in presence of human U-87 MG cells by Western blot analysis; assay type: ADME, cell-free; details: cattle
# [14] = Drug uptake in human A 172 cell cytoplasm at 10 uM measured after 24 hrs by PDI antibody/DAPI staining based confocal microscopic analysis; assay type: ADME, subcellular; details: a 172, 24 h
# [15] = biological target: T1, Protein disulfide-isomerase; test: Inhibition of recombinant human wild-type N-terminal His-tagged PDIA1 expressed in Escherichia coli strain BL21(DE3) at 10 to 40 uM using bovine insulin as substrate preincubated for 1 hr followed by substrate addition; details: dose microM 10-40, time 1.0 hrs
# [16] = Drug uptake in human A 172 cell nucleus at 10 uM measured after 24 hrs by PDI antibody/DAPI staining based confocal microscopic analysis; assay type: ADME, subcellular; details: a 172, 24 h
# [17] = biological target: T1, Protein disulfide-isomerase; test: Inhibition of recombinant human wild-type N-terminal His-tagged PDIA1 expressed in Escherichia coli strain BL21(DE3) at 10 uM using bovine insulin as substrate preincubated for 1 hr followed by substrate addition in presence of N-acetyl cysteine
# Procedure, shortened: (§3)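 Compound incubated with N-acetyl cysteine before addition to the PDI reductase assay with PDIA1, at a final compound concentration of 10 μM.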
# [18] = biological target: T1, Protein disulfide-isomerase; test: Binding affinity to recombinant human wild-type N-terminal His-tagged PDIA1 expressed in Escherichia coli strain BL21(DE3) assessed as change in melting temperature at 100 uM by ROX dye based thermal shift assay
# [19] = biological target: T1, Protein disulfide-isomerase; test: Displacement of ANS from recombinant human wild-type N-terminal His-tagged PDIA1 expressed in Escherichia coli strain BL21(DE3) at 100 uM measured after 1 hr by fluorescence assay
# [20] = biological target: T1, Protein disulfide-isomerase; test: Inhibition of recombinant human wild-type N-terminal His-tagged PDIA1 expressed in Escherichia coli strain BL21(DE3) at 10 uM using bovine insulin as substrate preincubated for 1 hr followed by substrate addition in presence of glutathione
# Procedure, shortened: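 Glutathione added to the PDI reaction buffer before 10 μM compound; screening done with 5 mM GSH, reductase assay DTT at 500 μM.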
# [21] = biological target: T1, Protein disulfide-isomerase; test: Inhibition of recombinant human wild-type N-terminal His-tagged PDIA1 expressed in Escherichia coli strain BL21(DE3) at 10 uM using bovine insulin as substrate preincubated for 1 hr followed by substrate addition in absence of glutathione
# [22] = system: U-87 MG; test: Inhibition of colony formation in BSO-treated human U-87 MG cells at 0.3 to 30 uM measured after 10 to 14 days by crystal violet staining based assay; assay type: functional, cell-based; details: U-87MG ATCC, dose microM 0.3-30, time day 10-14
# Procedure, shortened: (§4)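 U-87 MG cells pretreated with BSO for 24 hours before compound addition; read-out by colony formation assay.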
# [23] = species: Homo sapiens; test: Binding affinity to recombinant human wild-type N-terminal His-tagged PDIA1 C53S mutant expressed in Escherichia coli strain BL21(DE3) assessed as adduct formation at 100 uM measured after 30 mins in presence of DTT by Q-TOF MS analysis
# [24] = system: U-87 MG; test: Inhibition of colony formation in BSO-treated human U-87 MG cells at 0.3 to 10 uM measured after 10 to 14 days by crystal violet staining based assay; assay type: functional, cell-based; details: U-87MG ATCC, dose microM 0.3-10, time day 10-14; procedure, shortened: as §4
# [25] = system: MIA PaCa-2; test: Cytotoxicity against human MIA PaCa-2 cells assessed as growth inhibition at 30 uM measured after 72 hrs by MTT assay relative to control; assay type: functional; details: read-out: GI; procedure, shortened: as §2
# [26] = system: Protein disulfide-isomerase (Homo sapiens), P07237 [H256A]; test: Inhibition of recombinant human wild-type N-terminal His-tagged PDIA1 H256A mutant expressed in Escherichia coli strain BL21(DE3) using bovine insulin as substrate preincubated for 1 hr followed by substrate addition
# [27] = biological target: T1, Protein disulfide-isomerase; test: Inhibition of recombinant human wild-type N-terminal His-tagged PDIA1 expressed in Escherichia coli strain BL21(DE3) at 40 uM using bovine insulin as substrate preincubated for 1 hr followed by substrate addition relative to control
# [28] = biological target: T1, Protein disulfide-isomerase; test: Inhibition of recombinant human wild-type N-terminal His-tagged PDIA1 expressed in Escherichia coli strain BL21(DE3) at 10 uM using bovine insulin as substrate […]; procedure, shortened: as §3
# [29] = biological target: T1, Protein disulfide-isomerase; test: Inhibition of recombinant human wild-type N-terminal His-tagged PDIA1 expressed in Escherichia coli strain BL21(DE3) at 1.1 to 90 uM using bovine insulin as substrate preincubated for 1 hr followed by substrate addition in presence of glutathione; details: dose microM 1.1-90, time 1.0 hrs
# [30] = biological target: T1, Protein disulfide-isomerase; test: Binding affinity to PDIA1 in human U-87 MG cell lysates at 5 uM measured after 24 hrs by PAGE analysis; assay type: subcellular
# [31] = biological target: T1, Protein disulfide-isomerase; test: Binding affinity to PDIA1 in human U-87 MG cells at 5 uM measured after 24 hrs in presence of DTT by coomassie staining GFP channel based Western blot assay; assay type: cell-based
# [32] = biological target: T2, Albumin; test: Binding affinity to BSA at 100 uM measured after overnight incubation by coomassie staining GFP channel based Western blot assay; assay type: ADME, cell-free; details: cattle, serum
# [33] = biological target: T1, Protein disulfide-isomerase; test: Inhibition of recombinant human wild-type N-terminal His-tagged PDIA1 expressed in Escherichia coli strain BL21(DE3) assessed as ratio of Kinact to Ki using bovine insulin as substrate preincubated for 5 to 60 mins followed by substrate addition; details: time min 5-60
# Procedure, shortened: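 Activity measured in PDI reductase assay (insulin substrate, absorbance followed over time) at several inhibitor concentrations and preincubation times of 5 to 60 minutes; kinact/KI derived from concentration- and time-dependent inhibition curves.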
# [34] = system: U-87 MG; test: Inhibition of colony formation in BSO-treated human U-87 MG cells at 0.3 to 3 uM measured after 10 to 14 days by crystal violet staining based assay; assay type: functional, cell-based; details: U-87MG ATCC, dose microM 0.3-3, time day 10-14; procedure, shortened: as §4
# T2 sequence (P02769 whole entry): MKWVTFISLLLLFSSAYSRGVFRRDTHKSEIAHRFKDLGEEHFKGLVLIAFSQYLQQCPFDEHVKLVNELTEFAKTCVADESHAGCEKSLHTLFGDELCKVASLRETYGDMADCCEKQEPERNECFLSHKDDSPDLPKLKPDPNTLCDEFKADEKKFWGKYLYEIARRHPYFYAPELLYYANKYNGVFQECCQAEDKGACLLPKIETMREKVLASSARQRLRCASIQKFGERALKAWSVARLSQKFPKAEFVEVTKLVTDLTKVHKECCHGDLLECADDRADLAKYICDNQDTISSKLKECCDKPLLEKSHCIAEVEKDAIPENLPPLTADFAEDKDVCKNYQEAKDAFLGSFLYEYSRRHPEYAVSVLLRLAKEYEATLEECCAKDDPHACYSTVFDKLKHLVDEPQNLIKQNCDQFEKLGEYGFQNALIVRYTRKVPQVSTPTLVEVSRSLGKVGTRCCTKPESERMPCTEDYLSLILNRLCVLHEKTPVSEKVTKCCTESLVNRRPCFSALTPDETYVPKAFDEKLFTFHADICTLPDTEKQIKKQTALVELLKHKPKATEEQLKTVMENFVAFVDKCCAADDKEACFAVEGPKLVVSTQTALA
# Chain of Protein disulfide-isomerase (Homo sapiens), P07237 [H256A] (P07237 whole entry H256A): as the sequence (P07237 whole entry) above, with H256A counted along it
smiles,measurement,setting,value
COc1cccc(C(c2cc3c(cc2O)OCO3)N2CCOCC2)c1OC (centres undefined),IC50,[1],1.06 µM
same,Activity,[2],Active
same,inhibition,[3],inactive
same,inhibition of growth at 30 µM,[4],66%
same,fold change (FC),[5],2
same,IC50,[6],32 µM
Oc1cc2c(cc1C(c1ccc(F)cc1)N1CCCCC1)CCC2 (centres undefined),IC50,[1],> 30 µM
same,inhibition,[7],inactive
same,Activity,[5],inactive
CC1=CC(C)=[N+]2C1=C(c1ccc(NC(=O)c3ccc(C(c4cc5c(cc4O)OCO5)N4CCCCC4)cc3)cc1)c1c(C)cc(C)n1[B-]2(F)F (centres undefined),Activity,[8],inactive
same,Activity,[9],Active
same,Drug uptake,[10],Active
same,Activity,[11],inactive
same,Activity,[12],Active
same,Activity,[13],Active
same,Drug uptake,[14],Active
same,inhibition,[15],inactive
same,Drug uptake,[16],Active
N#Cc1cccc(/C=C/C(=O)c2ccc(O)cc2)c1,inhibition,[17],inactive
same,ΔTm,[18],1.55 °C
same,inhibition,[19],Active
same,inhibition,[20],inactive
CN(C)c1ccc(C(Nc2ncccn2)c2cc3c(cc2O)OCO3)cc1 (centres undefined),inhibition,[21],88%
same,inhibition,[20],64%
Oc1c(C(c2ccc(F)cc2)N2CCNCC2)ccc2cncnc12 (centres undefined),IC50,[1],1.2 µM
same,Activity,[2],Active
same,inhibition,[21],100%
same,inhibition,[22],inactive
same,Activity,[23],Active
same,inhibition,[20],44%
Oc1c(C(Nc2ccccn2)c2ccc(Cl)cc2)ccc2cccnc12 (centres undefined),inhibition,[17],inactive
same,IC50,[1],0.17 µM
same,ΔTm,[18],-0.05 °C
same,inhibition,[19],inactive
same,inhibition,[3],inactive
same,inhibition,[24],Active
same,inhibition of growth at 30 µM,[4],> 40%
same,inhibition of growth at 30 µM,[25],> 40%
same,inhibition,[26],Active
same,inhibition,[27],50%
same,IC50,[6],10.6 µM
same,inhibition,[20],inactive
same,inhibition,[28],Active
Oc1c(C(c2ccc(F)cc2)N2CCN(C(c3ccc(F)cc3)c3ccc4cncnc4c3O)CC2)ccc2cncnc12 (centres undefined),Activity,[2],Active
same,inhibition,[29],Active
same,inhibition,[22],Active
same,Activity,[23],Active
CC1=CC(C)=[N+]2C1=C(c1ccc(C(=O)NCCNC(=O)c3ccc(C(c4cc5c(cc4O)OCO5)N4CCCCC4)cc3)cc1)c1c(C)cc(C)n1[B-]2(F)F (centres undefined),IC50,[1],1.37 µM
same,Activity,[9],Active
same,Activity,[30],Active
same,Drug uptake,[10],Active
same,Activity,[12],Active
same,Activity,[31],inactive
same,Drug uptake,[14],Active
same,Activity,[32],Not Active
same,Drug uptake,[16],Active
COc1cccc(C(c2ccc3cccnc3c2O)N2CCOCC2)c1OC (centres undefined),IC50,[1],0.39 µM
same,inhibition of growth at 30 µM,[4],74%
same,IC50,[6],33 µM
Oc1c(C(c2ccc(F)cc2)N2CCCCC2)ccc2cccnc12 (centres undefined),IC50,[1],0.69 µM
same,inhibition of growth at 30 µM,[4],54%
same,IC50,[6],37 µM
C#CC(=O)N(c1ccc(OC)cc1OC)C(C(=O)NCC(=O)OCC)c1cccs1 (centres undefined),inhibition,[17],inactive
same,ΔTm,[18],0.18 °C
same,inhibition,[20],inactive
same,Ratio,[33],2 10^2/M/s
COc1ccc(C(c2cc3c(cc2O)OCO3)N2CCOCC2)cc1OC (centres undefined),inhibition,[17],inactive
same,IC50,[1],0.3 µM
same,ΔTm,[18],-0.36 °C
same,inhibition,[34],Active
same,inhibition,[19],inactive
same,inhibition,[3],Active
same,inhibition,[7],Active
same,inhibition of growth at 30 µM,[4],> 40%
same,inhibition of growth at 30 µM,[25],> 40%
same,inhibition,[26],Active
same,inhibition,[27],50%
same,IC50,[6],18.3 µM
same,inhibition,[20],inactive
same,inhibition,[28],Active
same,Ratio,[33],2.6 10^3/M/s
COC(=O)C1(C)c2[nH]c3ccccc3c2CCN1C(=O)CCl (centres undefined),Ratio,[33],1.7 10^2/M/s
Oc1cc2c(cc1C(Nc1ncccn1)c1ccc(F)cc1)OCO2 (centres undefined),IC50,[1],12.7 µM
same,IC50,[6],> 10 µM
